Published values pooled from the literature.
Protocols differ between the studies behind these lines.
Organism: Plasmodium falciparum
Effect on: parasite growth

Structure (SMILES)	test	test system	setting	IC50
COC1=CC(c2ccco2)=NC1=Cc1ccc(CCCCCCCCCC(C)O)[nH]1 (stereo not drawn)		DD2	drug-resistant strain, blood stage	> 2500 nM
Clc1ccc2c(c1)nc(C1CCNCC1)n2Cc1ccccc1		K1	drug-resistant strain, blood stage	76 nM
CCN(CC)CCCC(C)Nc1ccnc2cc(Cl)ccc12 (stereo not drawn)		W2	72 h, drug-resistant strain	360 nM
CC(C)(C)C(O)C(Oc1ccc(-c2ccccc2)cc1)n1cncn1 (stereo not drawn)	SYBR Green		blood stage	8690 nM
COC1=CC(c2cccn2C)=NC1=Cc1ccc(CCCCCCCCCC(C)O)[nH]1 (stereo not drawn)		7G8	drug-resistant strain, blood stage	1000 nM
Brc1ccc2c(c1)nc(N1CCNCC1)n2Cc1ccccc1		K1	drug-resistant strain, blood stage	64 nM
OC(c1cc(C(F)(F)F)nc2c(C(F)(F)F)cccc12)C1CCCCN1 (stereo not drawn)			blood stage	37.2 nM
CCN(CC)CCCC(C)Nc1ccnc2cc(Cl)ccc12 (stereo not drawn)		7G8	drug-resistant strain, blood stage	63 nM
NC(N)=NC(=O)c1cc(C#Cc2ccc(C(F)(F)F)c(C(=O)Nc3ccccn3)c2)cc(C(F)(F)F)c1		K1	drug-resistant strain, blood stage	19 nM
CCc1ccc(C2=NC(=Cc3ccc(CCCCCCCCCC(C)O)[nH]3)C(OC)=C2)[nH]1 (stereo not drawn)		7G8	drug-resistant strain, blood stage	24 nM
CCN(CC)CCCC(C)Nc1ccnc2cc(Cl)ccc12 (stereo not drawn)		W2	72 h, drug-resistant strain, blood stage	0.155 µg/mL
COC1=CC(c2ccc[nH]2)=NC1=Cc1ccc(CCCCCCCCCCCO)[nH]1		7G8	drug-resistant strain, blood stage	93 nM
FC(F)(F)c1ccc2c(c1)nc(N1CCNCC1)n2Cc1ccccc1		K1	drug-resistant strain, blood stage	415 nM
CCN(CC)CCCC(C)Nc1ccnc2cc(Cl)ccc12 (stereo not drawn)		DD2	drug-resistant strain	102 nM
COC1=CC(c2ccc[nH]2)=NC1=Cc1ccc(CCCCCCCCCCO)[nH]1		7G8	drug-resistant strain, blood stage	168 nM
CCN(CC)CCCC(C)Nc1ccnc2cc(Cl)ccc12 (stereo not drawn)	SYBR Green	W2	drug-resistant strain, blood stage	383 nM
CC1=C(C)C(c2ccc[nH]2)=NC1=Cc1ccc(CCCCCCCCCC(C)O)[nH]1 (stereo not drawn)		7G8	drug-resistant strain, blood stage	627 nM
CCN(CC)CCCC(C)Nc1ccnc2cc(Cl)ccc12 (stereo not drawn)	ELISA	DD2	drug-resistant strain, blood stage	262 nM
CCN(CC)CCCC(C)Nc1ccnc2cc(Cl)ccc12 (stereo not drawn)		D6	blood stage	0.02 µg/mL
CCN(CC)CCCC(C)Nc1ccnc2cc(Cl)ccc12 (stereo not drawn)		3D7	blood stage	11 nM
NC1CCN(c2nc3cc(Cl)ccc3n2Cc2ccccc2)CC1		K1	drug-resistant strain, blood stage	14 nM
CCCCCCCCCCOc1cc2c(O)c(C(=O)OCC)cnc2cc1OCC	SYBR Green	HB3	blood stage	< 5.7 nM
NCCNc1nc2cc(Cl)ccc2n1Cc1ccccc1		K1	drug-resistant strain, blood stage	339 nM
COC1=CC(c2ccc[nH]2)=NC1=Cc1ccc(CCCCCCCCCCCCO)[nH]1		DD2	drug-resistant strain, blood stage	23 nM
